These results are taken from ChEMBL document CHEMBL4130408, “Photoactivation provides a mechanistic explanation for pan-assay interference behaviour of 2-aminopyrroles in lipoxygenase inhibition” (Eur J Med Chem, 2017).

Assay [1] addresses T1, Polyunsaturated fatty acid lipoxygenase ALOX15 (Homo sapiens, UniProt P16050).
T1 sequence (P16050 whole entry): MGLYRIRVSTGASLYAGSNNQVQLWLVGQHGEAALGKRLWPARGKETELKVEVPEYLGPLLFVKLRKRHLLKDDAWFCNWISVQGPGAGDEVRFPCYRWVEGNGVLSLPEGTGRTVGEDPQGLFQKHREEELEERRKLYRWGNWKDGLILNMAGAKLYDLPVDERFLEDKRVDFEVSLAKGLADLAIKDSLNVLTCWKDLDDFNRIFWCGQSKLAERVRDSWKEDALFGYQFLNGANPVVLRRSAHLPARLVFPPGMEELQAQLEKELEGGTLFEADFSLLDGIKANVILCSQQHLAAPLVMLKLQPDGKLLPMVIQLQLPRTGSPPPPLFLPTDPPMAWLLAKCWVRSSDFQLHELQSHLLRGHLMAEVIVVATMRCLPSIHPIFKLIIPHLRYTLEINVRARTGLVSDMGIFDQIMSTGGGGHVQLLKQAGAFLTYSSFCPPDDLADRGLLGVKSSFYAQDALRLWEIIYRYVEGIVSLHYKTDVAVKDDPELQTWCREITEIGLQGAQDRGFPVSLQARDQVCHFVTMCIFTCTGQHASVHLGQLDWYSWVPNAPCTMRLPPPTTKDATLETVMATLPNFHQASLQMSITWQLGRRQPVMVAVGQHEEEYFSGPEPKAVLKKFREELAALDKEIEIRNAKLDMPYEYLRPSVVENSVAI
Kind of assay: Inhibition of recombinant human 15-LOX-1 expressed in Escherichia coli BL21(DE3) using linoleic acid as substrate preincubated for 10 mins followed by substrate addition.

Assay [2] deals with HCC-1.2. Kind of assay: Cytotoxicity against human HCC1.2 cells assessed as growth inhibition after 48 hrs by neutral red assay. The assay is classed as functional. As to conditions: for CC50: HCC-1.2, 48 h, read-out: LD50 (the source's name). The procedure, abridged: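 HCC-1.2 hepatocarcinoma cells grown in RPMI1640 with 10% heat-inactivated FCS at 37 °C, 5% CO2. 2 × 10^5 cells/well seeded and grown 48 h. Viable cells quantified by neutral red (50 μg/mL) uptake from serum-free medium over 2 h. Dye dissolved in 1% acetic acid/70% ethanol, read as absorbance 560 minus 620 nm. Triplicate wells; three to five independent experiments; LD50 reported.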

Assay [3] relates to HCC-1.2. Kind of assay: Photocytotoxicity against human HCC1.2 cells assessed as decrease in cell viability at 1 to 10 uM preincubated with day light for 10 mins measured after 48 hrs by neutral red assay. Format: functional, cell-based.
Assay [4] has as its system HCC-1.2. Kind of assay: Photocytotoxicity against human HCC1.2 cells assessed as decrease in cell viability at 1 to 10 uM preincubated with UV light at 365 nm for 10 mins measured after 48 hrs by neutral red assay. Format: functional, cell-based.
The test system of assay [5] is HCC-1.2. Put plainly: Photocytotoxicity against human HCC1.2 cells assessed as growth inhibition at 1 to 10 uM after day light irradiation for 10 mins. Format: functional, cell-based.
The target in assay [6] is T2, Polyunsaturated fatty acid lipoxygenase ALOX15 (Homo sapiens) (UniProt P16050).
T2 sequence (whole entry): T1 sequence (P16050 whole entry)
Put plainly: Inhibition of recombinant human 15-LOX-1 expressed in Escherichia coli BL21(DE3) assessed as residual activity at 10 uM preincubated in darkness followed by measuring UV absorbance of 13(S)-HpODE at 234 nm over 16 mins. Put shortly:
(§1)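 Light-sensitivity test: h-15-LOX-1 preincubated with inhibitor for 2, 5 and 10 min under daylight, 365 nm UV irradiation or darkness, in triplicate. Linoleic acid conversion to 13(S)-HpODE then followed at 234 nm over 16 min, relative to a no-inhibitor positive control. Buffer 25 mM HEPES pH 7.4. Experiments repeated at least twice.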

The target in assay [7] is T2, Polyunsaturated fatty acid lipoxygenase ALOX15 (Homo sapiens). Kind of assay: Inhibition of recombinant human 15-LOX-1 expressed in Escherichia coli BL21(DE3) at 10 uM preincubated in light followed by measuring UV absorbance of 13(S)-HpODE at 234 nm over 16 mins. The following applies: TDE = time-dependent effect. The procedure, abridged:
as §1

Assay [8] has the same target. Put plainly: Inhibition of recombinant human 15-LOX-1 expressed in Escherichia coli BL21(DE3) at 10 uM preincubated with UV light at 365 nm followed by measuring UV absorbance of 13(S)-HpODE at 234 nm over 16 mins. The following applies: TDE = time-dependent effect. Put shortly:
as §1

The target is the same in assay [9]. Put plainly: Inhibition of recombinant human 15-LOX-1 expressed in Escherichia coli BL21(DE3) at 10 uM preincubated with UV light at 254 nm for 2 to 10 mins followed by measuring UV absorbance of 13(S)-HpODE at 234 nm over 16 mins. Put shortly: (§2)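 254 nm UV irradiation used as a control during preincubation of h-15-LOX-1 with inhibitor. Activity was then read as 13(S)-HpODE absorbance at 234 nm over 16 min, against a no-inhibitor control. Assay buffer 25 mM HEPES pH 7.4.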

For assay [10] the target is unchanged. Kind of assay: Inhibition of recombinant human 15-LOX-1 expressed in Escherichia coli BL21(DE3) at 15 uM preincubated in light followed by measuring UV absorbance of 13(S)-HpODE at 234 nm over 16 mins. As to conditions: TDE = time-dependent effect. The procedure, abridged: as §1
For assay [11] the target is unchanged. Kind of assay: Inhibition of recombinant human 15-LOX-1 expressed in Escherichia coli BL21(DE3) at 15 uM preincubated with UV light at 365 nm followed by measuring UV absorbance of 13(S)-HpODE at 234 nm over 16 mins. As to conditions: TDE = time-dependent effect. The procedure, abridged: as §1
For assay [12] the target is unchanged. Kind of assay: Inhibition of recombinant human 15-LOX-1 expressed in Escherichia coli BL21(DE3) at 15 uM preincubated with UV light at 254 nm for 2 to 10 mins followed by measuring UV absorbance of 13(S)-HpODE at 234 nm over 16 mins. Put shortly: as §2
Assay [13] has the same target. Put plainly: Inhibition of recombinant human 15-LOX-1 expressed in Escherichia coli BL21(DE3) assessed as residual activity at 15 uM preincubated in darkness followed by measuring UV absorbance of 13(S)-HpODE at 234 nm over 16 mins. Put shortly:
as §1

Assay [14] has the same target. Kind of assay: Uncompetitive inhibition of recombinant human 15-LOX-1 expressed in Escherichia coli BL21(DE3) assessed as enzyme apparent Vmax at 6 uM using linoleic acid as substrate preincubated for 10 mins followed by substrate addition by Lineweaver-Burk plot analysis (reference value: 106.10 +/- 40.95 abs/hr).
Assay [15] has the same target. Put plainly: Uncompetitive inhibition of recombinant human 15-LOX-1 expressed in Escherichia coli BL21(DE3) assessed as enzyme apparent Vmax at 8 uM using linoleic acid as substrate preincubated for 10 mins followed by substrate addition by Lineweaver-Burk plot analysis (reference value: 106.10 +/- 40.95 abs/hr).
For assay [16] the target is unchanged. Put plainly: Inhibition of recombinant human 15-LOX-1 expressed in Escherichia coli BL21(DE3) assessed as residual activity at 50 uM using linoleic acid as substrate preincubated for 10 mins followed by substrate addition. Put shortly:
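h-15-LOX-1 (1:100 enzyme stock, 1:400 final) preincubated 10 min at room temperature with inhibitor in 25 mM HEPES pH 7.4, then linoleic acid added to 25 µM final (inhibitor 50 µM final). 13(S)-HpODE formation read as A234 over time, rate taken from linear part within first 16 min; no-inhibitor = 100%, no-enzyme = 0%. Triplicate.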

SMILES strings stand for the structures. pIC50: −log10 of the molar value. Calls of active or inactive are those of the source. The calls are words filed in the database; no cut-off is given here.

On to `Nc1[nH]c(C(=O)c2ccccc2)c(-c2ccc(Cl)cc2Cl)c1C(=O)c1cccc(Cl)c1`, for which the pIC50 (as a rule, the negative decadic logarithm of the IC50, by convention in mol/L) in [1] is 5.16. The Activity entry with HCC-1.2 [2] was “Dose-dependent effect”; in assay [6], 80%. For the same molecule, the CC50 in the assay on HCC-1.2 [2] stood at 0.69 µM. Moreover, the outcome in the assay with HCC-1.2 [3], in the assay with HCC-1.2 [4] and in the assay with HCC-1.2 [5] was Active. The inhibition entry in assay [7] and in assay [8] was “Tde” in each case. Besides, the inhibition result in assay [9] is “inactive”.

Regarding `Nc1[nH]c(C(=O)c2ccccc2)c(-c2ccc(Cl)cc2Cl)c1C(=O)c1ccc(Cl)c(Cl)c1`, in assay [1], the pIC50 is 4.89. Moreover, the figures for the Activity result (in the assay on HCC-1.2 [2]; in assay [13]; in assay [16]) were “Dose-dependent effect”, 80% and 40.8%, respectively. Besides, in the assay on HCC-1.2 [2], the CC50 turned out to be 0.55 µM. In addition, the inhibition result in assay [10] and in assay [11] was “Tde” throughout. The inhibition entry in [12] is “inactive”. The Vmax(app) amounted to 68.2 abs/hr in [14] and 47.2 abs/hr in [15].
